Source: PubChem (several laboratories)
Hits are enriched below; roughly 12% of the tested compounds scored in any of these assays.
Diaph inh CS = diaphorase inhibitors and chemical oxidizers, primary screen, counter-screen for diaphorase-coupled primary assays, biochemical, uHTS, resorufin fluorescence. hit rate 0.69% among 190,000. inhibition, % at 20 µM. diaphorase resazurin-to-resorufin fluorescence, NADH, 16 min; bacterial (C. kluyveri) enzyme, not human;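 active = primary screen inhibition at 20 µM above a set limit, cut at about 50% in these data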;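 also: plate controls were DMSO with full reaction for no effect and wells lacking NADH for full effect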
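System: Diaphorase enzyme from Clostridium kluyveri | Amount: Enzyme working solution with 0.14 U/mL diaphorase | Benchmarks: No-NADH positive control and DMSO neutral control | Signal: Fluorescence of resorufin formed from resazurin, Ex 544/Em 590 nm | Schedule: 16-min room-temperature incubation before reading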
ROMK primary = ROMK potassium channel modulators, primary screen, cell-based, thallium flux, MLSMR library; Tet-inducible ROMK, thallium flux fluorescence; actives lie on both sides; ATP-sensitive inward rectifier potassium channel 1 (Homo sapiens), P48048; hit rate 2% among 130,000; B-score at 10 µM;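 active = signal ratio slope over the read window, or its plate-corrected B-score, at least 3 SD from the plate mean, either direction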;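 also: B-score of the F/F0 ratio slope over 7 to 12 s after thallium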
Target sequence (P48048 whole entry, looked up): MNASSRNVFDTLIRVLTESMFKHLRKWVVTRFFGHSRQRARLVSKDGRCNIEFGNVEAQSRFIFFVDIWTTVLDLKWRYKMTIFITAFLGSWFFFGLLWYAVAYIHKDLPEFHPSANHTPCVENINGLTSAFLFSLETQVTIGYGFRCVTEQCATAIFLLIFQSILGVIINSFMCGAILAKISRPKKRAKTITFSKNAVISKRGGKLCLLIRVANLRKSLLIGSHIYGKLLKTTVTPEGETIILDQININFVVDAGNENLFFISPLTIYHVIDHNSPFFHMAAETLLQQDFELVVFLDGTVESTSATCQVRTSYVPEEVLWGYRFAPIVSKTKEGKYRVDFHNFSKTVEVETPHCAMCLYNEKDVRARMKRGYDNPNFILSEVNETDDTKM
WT yeast gro inh = growth inhibition of WT strain, primary screen, mitochondrial fusion inhibitor project, WT and mutant strains, chemical genetic | mitochondrial fusion phenotypic screen | inhibition, % at 10 µM | hit rate 2.1% among 190,000 | AID 1362, 2008; in the data active = inhibition above about 58%; tested in S. cerevisiae
KCC2 mod = KCC2 cotransporter modulators, thallium flux, primary screen, cell-based, HEK293 KCC2, FluoZin-2 fluorescence, MLSMR | Solute carrier family 12 member 5 (Homo sapiens), Q9H2X9 | KCC2 cells, thallium flux FluoZin-2 fluorescence | B-score of Tl+ flux slope (higher = more flux/activation; lower = inhibition) at 10 µM | hit rate 2.2% among 190,000 | AID 1456, 2008;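 active = thallium flux slope and its plate-corrected score both differing from the plate sample mean at a set confidence after two filtering rounds, in either direction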;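 also: slope of fluorescence scaled to starting intensity during 10 to 20 s after thallium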
Diaph act CS = compounds boosting diaphorase resazurin reduction – biochemical, uHTS, resorufin fluorescence, counter-screen for diaphorase-coupled primary assays, primary screen; Diaphorase/resazurin coupled assay, 16 min; stronger effect = higher value; 1 = vehicle wells, 0 = NADH-free wells; activation factor at 20 µM; hit rate 0.005% among 190,000;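 active = diaphorase activity raised at least twofold by the compound at 20 µM; inactive = activation factor below 2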
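Test system: Clostridium kluyveri diaphorase, purified enzyme; input: enzyme 0.07 U/mL final; buffer or medium: 50 mM HEPES pH 7.4 with 4.542 mM MgCl2, 0.005% Tween 20; also added: 0.114 mM NADH and 0.1 mM resazurin, final amounts; schedule: 16 min enzyme reaction, ambient temperature; technique: fluorescence of resorufin, 544 nm excitation, 590 nm emission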
Lmaj promast = Leishmania major promastigote growth inhibition, primary screen. hit rate 9% among 200,000. Leishmania major promastigotes, resazurin fluorescence viability. inhibition, % at 10 µM; in the data active = inhibition above about 50%;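 also: promastigotes grown with compound for 44 hours at 28 °C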
ROMK hit retest = ROMK channel modulator hit retest, confirmation, cell-based, thallium flux, duplicate, resupplied hits; normalized thallium flux (F/F0 slope) at 10 µM; shares compounds with ROMK primary; fluorescence ratio; stronger effect = lower value; AID 1917, 2009; hit rate 54% among 3,000;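 active = Flux at 10 µM at least 3 SD below or above vehicle control mean in one or both replicates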
The depositor's hits bear a star.

Results for CC(C)CCn1nnnc1CN1CCN(C(c2ccccc2)c2ccccc2)CC1 ?
Diaph inh CS: -4; ROMK primary: 0.73; WT yeast gro inh: 36; KCC2 mod: -0.25; Diaph act CS: 1; Lmaj promast: -12

How did CCN(CC)CCNC(=O)c1ccc2c(c1NCCO)C(=O)c1ccccc1C2=O do in these assays?
KCC2 mod: -2.2

Results for CCCCOc1ccc(CSCCN)cc1Cl ?
ROMK primary: -3.2*; KCC2 mod: 0.45; ROMK hit retest: inconclusive

How did CCOC(=O)CC1C(=O)NCCN1C(=O)NC1CCCCC1 (stereo not given) do in these assays?
Diaph inh CS: 1; WT yeast gro inh: -21; Diaph act CS: 1; Lmaj promast: 6

How did CCCc1nc(SCC(=O)N2CCCc3ccccc32)c2c(=O)n(C)c(=O)n(C)c2n1 do in these assays?
Diaph inh CS: 14; WT yeast gro inh: 73*; KCC2 mod: -1.1; Diaph act CS: 0.9; Lmaj promast: 42; ROMK hit retest: 0.057*

What do the screens show for `COc1cc(C2NC(=S)NC(C)=C2C(=O)Nc2ccc(C)cc2)ccc1O` (stereo not given)?
Diaph inh CS: 2; ROMK primary: 0.72; WT yeast gro inh: -3; KCC2 mod: 1.1; Diaph act CS: 1; Lmaj promast: 11

Results for O=C1C2CCCN2C(c2ccccc2F)N1c1ccc(F)cc1 (stereo not given) ?
Diaph inh CS: 7; WT yeast gro inh: -4; Diaph act CS: 0.9; Lmaj promast: -7

Results for CC(C)c1ccc2c(c1)CCC1C(C)(CN)CCCC21C (stereo not given) ?
KCC2 mod: 0.025; ROMK hit retest: 0.04*

How did CCN(C#N)c1nc(NC(C)C)nc(NC(C)(C)C)n1 do in these assays?
Diaph inh CS: 10; ROMK primary: -7.8*; WT yeast gro inh: -8; KCC2 mod: -0.17; Diaph act CS: 0.9; Lmaj promast: 1; ROMK hit retest: 0.077

How did COc1ccc(CCn2c(N)c(C(=O)NCc3ccco3)c3nc4ccccc4nc32)cc1 do in these assays?
Diaph inh CS: 25; ROMK primary: 0.69; WT yeast gro inh: 5; KCC2 mod: 0.55; Diaph act CS: 0.7; Lmaj promast: 24

How did Cc1ccc(SC/C(O)=C(\C#N)c2nc3ccccc3n2C)cc1 do in these assays?
Diaph inh CS: 5; WT yeast gro inh: -10; KCC2 mod: 1.8; Diaph act CS: 1; Lmaj promast: -8

Results for COc1ccc(N2CCN(c3c(S(=O)(=O)c4ccccc4)cnc4ccc(OC)cc34)CC2)cc1 ?
Diaph inh CS: 21; WT yeast gro inh: 76*; KCC2 mod: -0.7; Diaph act CS: 0.8; Lmaj promast: 61*; ROMK hit retest: inconclusive

How did C/C(=N\Nc1cccc(Cl)c1)c1ccncc1 do in these assays?
Diaph inh CS: 0; ROMK primary: -0.78; WT yeast gro inh: 62; KCC2 mod: 0.096; Diaph act CS: 1; Lmaj promast: 31

What do the screens show for `COc1ccc(C(C)=O)cc1CN1CCCCC1`?
Diaph inh CS: -15; WT yeast gro inh: -8; KCC2 mod: -1.1; Diaph act CS: 1.1; Lmaj promast: -2
